Reference: ChEMBL document CHEMBL3875229, “Potent Antifungal Synergy of Phthalazinone and Isoquinolones with Azoles Against Candida albicans” (ACS Med Chem Lett, 2017)

Columns and labels:
Candida albicans [1] = test: microbe, parasite or virus in culture; conditions: HLY4123, 16 h
Candida albicans [2] = test: Antifungal activity against Candida albicans HLY4123 after 16 hrs in presence of 0.001 ug/ml of isavuconazole by ten fold serial dilution method; type: functional; conditions: HLY4123, 16 h
Candida albicans [3] = test: Antifungal activity against Candida albicans HLY4123 at 0.015 nM to […] after 16 hrs in presence of […] of fluconazole by checkerboard assay; type: functional
Summary of the method: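 Analogue and fluconazole were combined in a checkerboard format against C. albicans HLY4123. Fractional inhibitory concentration indices were calculated, with 0.5 taken as the upper limit for pharmacological synergy.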

[4] = Antifungal activity against fluconazole-resistant Candida albicans clinical isolate 17 after 16 hrs in presence of 12 ug/ml fluconazole by broth microdilution assay; type: functional
[5] = Antifungal activity against fluconazole-resistant Candida albicans clinical isolate 45 after 16 hrs in presence of 96 ug/ml fluconazole by broth microdilution assay; type: functional
[6] = Antifungal activity against fluconazole-resistant Candida albicans clinical isolate 26 after 16 hrs in presence of 32 ug/ml fluconazole by broth microdilution assay; type: functional
[7] = Antifungal activity against Candida albicans clinical isolate 45 after 16 hrs in presence of 0.5 ug/ml of isavuconazole by broth microdilution assay; type: functional
[8] = Antifungal activity against fluconazole-resistant Candida albicans clinical isolate 33 after 16 hrs in presence of 64 ug/ml fluconazole by broth microdilution assay; type: functional
Candida albicans [9] = test: Antifungal activity against Candida albicans HLY4123 after 16 hrs in presence of 0.05 ug/ml of fluconazole by ten fold serial dilution method; type: functional; conditions: HLY4123, 16 h
[10] = Antifungal activity against fluconazole-resistant Candida albicans clinical isolate 36 after 16 hrs in presence of 64 ug/ml fluconazole by broth microdilution assay; type: functional
[11] = Antifungal activity against Candida albicans clinical isolate 8 in presence of fluconazole; type: functional
Summary of the method: (§1)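 Dose-dependent broth microdilution against fluconazole-resistant clinical isolates. Analogue concentration was varied while fluconazole was held fixed at each isolate's own MIC50, measured separately for fluconazole alone. EC50 is given as arithmetic mean ± SD of three independent experiments.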

[12] = Antifungal activity against Candida albicans clinical isolate 2 in presence of fluconazole; type: functional
Summary of the method: as §1

## COc1cc(Br)ccc1-n1cc(C(=O)NCC(=O)NCCC2=CCCCC2)c2occc2c1=O
Candida albicans [1]
  EC50: > 10 µM

## COc1cc(Br)ccc1-n1cc(C(=O)N[C@@H](CCCCNC(=O)OCc2ccccc2Cl)C(=O)NCCC2=CCCCC2)c2ccccc2c1=O
Candida albicans [1]
  EC50: 0.023 µM

## COc1ccc(-n2cc(C(=O)NCC(=O)NCCC3=CCCCC3)c3ccccc3c2=O)c(OC)c1
Candida albicans [1]
  EC50: 0.033 µM

## COc1cc(Br)ccc1-n1nc(C(=O)NCC(=O)NCCC2=CCCCC2)c2ccccc2c1=O
Candida albicans [2]
  EC50: 0.004 µM
Candida albicans [1]
  EC50: 0.001 µM
Candida albicans [3]
  fractional inhibitory concentration index (FICI): <0.12
[4]
  EC50: 0.039 µM
[5]
  EC50: 0.065 µM
[6]
  EC50: 0.017 µM
[7]
  EC50: 0.013 µM
[8]
  EC50: 0.072 µM
Candida albicans [9]
  EC50: 0.007 µM
[10]
  EC50: 0.02 µM

## COc1ccc(-n2nc(C(=O)NCC(=O)NCCC3=CCCCC3)c3ccccc3c2=O)c(OC)c1
[11]
  EC50: 0.22 µM
Candida albicans [1]
  EC50: 0.015 µM
[12]
  EC50: 0.47 µM
Candida albicans [9]
  EC50: 0.049 µM

## COc1cc(Br)ccc1-n1cc(C(=O)NCC(=O)NCCC2=CCCCC2)c2ccc(Br)cc2c1=O
Candida albicans [1]
  EC50: 0.003 µM

## COc1cc(C#CCCCO)ccc1-n1cc(C(=O)NCC(=O)NCCC2=CCCCC2)c2ccccc2c1=O
Candida albicans [1]
  EC50: > 100 µM

## Cc1c(Cl)ccc2c1NC(=O)[C@@]21[C@H]2C(=O)N(c3ccccc3)C(=O)[C@H]2[C@H]2CN(C(=O)OCc3ccccc3)CCN21
Candida albicans [1]
  EC50: 0.0003 µM

## COc1cc(Br)ccc1-n1cc(C(=O)NCC(=O)NCCC2=CCCCC2)c2ccc(C#CCCCO)cc2c1=O
Candida albicans [1]
  EC50: > 100 µM

## COc1cc(Br)ccc1-n1cc(C(=O)NCC(=O)NCCC2=CCCCC2)c2ccccc2c1=O
Candida albicans [2]
  EC50: 0.006 µM
Candida albicans [1]
  EC50: 0.003 µM
Candida albicans [3]
  fractional inhibitory concentration index (FICI): <0.17
[4]
  EC50: 0.074 µM
[5]
  EC50: 0.17 µM
[6]
  EC50: 0.011 µM
[7]
  EC50: 0.11 µM
[8]
  EC50: 0.371 µM
Candida albicans [9]
  EC50: 0.024 µM
[10]
  EC50: 0.032 µM

## COc1cc(Br)ccc1-n1cc(C(=O)NCC(=O)NCCC2=CCCCC2)c2sccc2c1=O
Candida albicans [1]
  EC50: 0.23 µM

## COc1cc(C)ccc1-n1cc(C(=O)NCC(=O)NCCC2=CCCCC2)c2ccccc2c1=O
Candida albicans [1]
  EC50: 0.065 µM

## COc1cc(Br)ccc1-n1cc(C(=O)NCCc2ccccc2)c2ccccc2c1=O
Candida albicans [1]
  EC50: 0.22 µM

## COc1cc(Br)ccc1-n1cc(C(=O)NCC(=O)NCCc2ccccc2)c2ccccc2c1=O
Candida albicans [1]
  EC50: 0.02 µM
